Screening data deposited in PubChem by several laboratories.
An excerpt weighted towards active compounds, which were near 29% of everything screened.
CYP2C19 inhib: blockers of cytochrome P450 2C19 activity – biochemical, luminescence, ADME assay, primary screen. CYP2C19 Supersomes, luciferin-H EGE luminescence, 30 min. hit rate 21% among 96,000. inhibition, % at 5 µM. P33261;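 active means CYP2C19 inhibition above a set limit at 5 µM in the primary screen, cut at about 50% in these data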;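 further: plate controls were negative control wells for no effect and 2.5 mM tranylcypromine positive control for full effect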
CYP2C19 activ: human CYP2C19 activators, primary screen, biochemical, luminescence | activation factor at 5 µM | Cytochrome P450 2C19 (Homo sapiens), P33261 | 96,000 tested, under 10 active | recombinant CYP2C19, luciferin-H EGE luminescence; stronger effect = higher value; 0 = fully inhibited enzyme, 1 = untreated enzyme;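 active means activation factor of at least 2 at 5 µM in the primary screen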;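 further: 0 = wells with 2.5 mM tranylcypromine and 1 = vehicle-only wells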
E coli WT exp: growth inhibitors of wild-type E. coli, primary screen, strain BW25113, expanded library, OD600; OD600 absorbance; hit rate 0.15% among 98,000; growth inhibition, % at 100 µM;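 active means growth inhibition above about 50% at one test dose, limit read from the data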;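 further: growth measured after 20 h incubation at 37 °C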
CYP2C9 activ: human CYP2C9 activators, primary screen, biochemical, luminescence | Cytochrome P450 2C9 (Homo sapiens), P11712 | recombinant CYP2C9, luciferin-H conversion; stronger effect = higher value; factor 1 = untreated enzyme, 0 = blocked | activation factor at 5 µM | hit rate 1.4% among 96,000 | AID 1024, 2008;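 active means activation factor of 2 or more for CYP2C9 at a 5 µM dose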;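 further: 0 = sulfaphenazole-blocked wells and 1 = vehicle-only wells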
Target sequence (P11712 whole entry, looked up): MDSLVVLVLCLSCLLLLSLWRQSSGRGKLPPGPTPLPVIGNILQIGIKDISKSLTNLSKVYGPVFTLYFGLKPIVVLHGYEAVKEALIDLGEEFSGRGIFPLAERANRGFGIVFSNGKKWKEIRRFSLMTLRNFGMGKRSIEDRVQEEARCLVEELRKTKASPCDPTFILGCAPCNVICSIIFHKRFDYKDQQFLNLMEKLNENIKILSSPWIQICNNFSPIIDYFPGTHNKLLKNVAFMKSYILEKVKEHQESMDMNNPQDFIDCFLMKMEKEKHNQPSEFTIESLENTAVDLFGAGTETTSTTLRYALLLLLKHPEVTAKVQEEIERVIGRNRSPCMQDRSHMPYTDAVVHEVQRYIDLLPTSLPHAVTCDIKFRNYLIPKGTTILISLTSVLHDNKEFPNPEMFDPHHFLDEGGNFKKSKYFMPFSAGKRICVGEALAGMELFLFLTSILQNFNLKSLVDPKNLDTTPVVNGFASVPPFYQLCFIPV
CYP2C9 inh: blockers of cytochrome P450 2C9 activity – biochemical, luminescence, ADME assay, primary screen; inhibition, % at 5 µM; P11712; CYP2C9 Supersomes, luciferin-H conversion; hit rate 20% among 96,000;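 active means blocking of liver enzyme CYP2C9 beyond about 50% at 5 µM, limit read from the data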
Ecoli tolC: growth inhibitors of E. coli tolC mutant, primary screen, strain BW25113 ΔtolC::kan, 384-well; OD615; growth inhibition, % at 10 µM (by protocol); hit rate 2.2% among 65,000;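 active means growth inhibition at or above a cutoff equal to the mean over every tested compound plus 3 SD, cut at about 60% in these data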;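 further: growth measured after 20 h incubation at 37 °C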
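Signal: optical density read at 615 nm; Assay system: E. coli ΔtolC::kan strain BW25113; Times: 20 h incubation with compound, 37 °C; Dosing: 10 µM final, single dose.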
* marks the source's active call; other numbers are inactive results; . = no result given.

SMILES	CYP2C19 inhib	CYP2C19 activ	E coli WT exp	CYP2C9 activ	CYP2C9 inh	Ecoli tolC
CC(C)(C)n1ncc2c(=O)n(CC(=O)N3CCCc4ccccc43)cnc21	28.1	0.7	1.0	0.9	10.2	33.9
Cc1cccc(N2CCN(C(=O)Cc3c(C(=O)O)[nH]c4ccc(Cl)cc34)CC2)c1C	42.8	0.6	0.0	0.1	87.1*	87.0*
COc1ccc(Cl)cc1NC(=O)NCCCl	17.6	0.8	7.0	1.1	-12.2	.
CCOc1c(OC(C)=O)ccc(/C=C2\N=C(SCC)SC2=O)c1[N+](=O)[O-]	4.4	1	-13.0	0.8	20.1	.
O=C(c1ccccc1)N1CCN(C2CCCCCC2)CC1	17.0	0.8	1.0	1	-2.9	-10.6
O=C(CSc1nnnn1-c1ccc2c(c1)OCCO2)OC1CCCCC1	66.2*	0.3	-2.0	0.5	45.1	55.7
CNCc1ccccc1Sc1ccc(OC)cc1	65.3*	0.3	9.0	0.9	9.8	.
CCOC(=O)N1CCC(NC(=O)Cn2cc3c(n2)CCCC3)CC1	44.6	0.6	-6.0	1.1	-5.8	-8.3
Cc1noc(C)c1COC(=O)Cc1ccc(Cl)cc1	92.5*	0.1	-4.0	0.4	55.4*	3.2
COc1ccccc1N/C(N)=N/c1nc(CSc2ccc(C)cc2)cc(=O)[nH]1	60.8*	0.4	-8.0	0.4	60.6*	32.6
Cc1ccc(C)c(C(=O)CCC(=O)Nc2cccnc2)c1	47.6	0.5	5.0	1.2	-23.4	-6.5
O=C(CSc1ccsc1[N+](=O)[O-])NCCc1ccc(Cl)cc1	-3.7	1	-7.0	0.9	8.2	.
Cc1cccc(/N=C/c2c(O)n(-c3cc(Cl)ccc3N3CCOCC3)c(=O)c3ccccc23)n1	.	.	.	.	.	8.8
Cc1ccc(Cn2nnc3c(=O)[nH]c(C4CCN(S(=O)(=O)c5cc(C)ccc5C)CC4)nc32)cc1	79.2*	0.2	-8.0	0	97.2*	57.9
O=C(c1ccc2c(c1)OCO2)N(Cc1ccco1)C1(C(=O)NC2CCCCC2)CCCCC1	58.6*	0.4	-12.0	0.5	45.9	.
CC1CCCC(C)N1c1nnc(NC(=O)c2cc(-c3ccc(Br)cc3)on2)s1 (stereo not given)	52.0*	0.5	-9.0	0.3	74.0*	.
O=C1CC2CS(=O)(=O)CC2N1C1CCCCC1 (stereo not given)	-12.5	1.1	6.0	1.1	-10.0	-8.1
CCc1ccc(C(=O)Nc2nnn(CC)n2)cc1	46.1	0.5	8.0	0.5	50.0*	-17.1
COc1ccc(N(C(=O)Nc2ccc(Cl)cc2)C2=NCCC2)cc1	9.7	0.9	23.0	0.5	53.9*	55.7
CCOC(=O)c1c(-c2ccc(C)c(C)c2)csc1NC(=O)C1CC=CCC1C(=O)O (stereo not given)	9.8	0.9	2.0	0.2	75.9*	.
COc1ccccc1CNc1nc2nc(C)c(C)c(=O)n2[nH]1	14.3	0.9	-3.0	0.3	70.2*	3.8
CCOC(=O)C1CCCN(CC(=O)Nc2c(C(=O)OC)[nH]c3ccc(C)cc23)C1 (stereo not given)	43.4	0.6	8.0	0.4	59.6*	13.4
CCC1(COC(NC(=O)c2cccnc2)(C(F)(F)F)C(F)(F)F)COC1	10.4	0.9	2.0	0.9	10.0	-26.0
Cn1cnnc1SCC(=O)Nc1ccccc1Sc1ccccc1	39.4	0.6	.	1	1.2	-4.0
Cc1sc(/N=C/c2ccccc2O)c(C#N)c1C	27.1	0.7	-12.0	1	1.4	.
SMILES	CYP2C19 inhib	CYP2C19 activ	E coli WT exp	CYP2C9 activ	CYP2C9 inh	Ecoli tolC
Cc1cccc(NC(=O)Cc2coc3ccc4ccccc4c23)n1	88.0*	0.1	-5.0	2.3*	-127.4	.
Cc1ccc(CNC(=O)CS(=O)Cc2nc(-c3cccs3)oc2C)cc1 (stereo not given)	20.4	0.8	-1.0	1.2	-21.6	9.3
O=[N+]([O-])c1ccc(Nc2nc(N/N=C\c3ccc4c(c3)OCO4)nc(N3CCCCC3)n2)cc1	9.6	0.9	4.0	0.6	37.6	.
COC(=O)CSc1nnc(CNC(=O)Cc2ccccc2)n1C	-13.5	1.1	8.0	1.1	-12.8	-19.4
C=CCN(C(=O)CCC(=O)Nc1cc(C)on1)C(C(=O)NC1CCCC1)c1cccnc1 (stereo not given)	44.8	0.6	-6.0	0.3	67.8*	-14.3
COc1cccc(/C=N/Nc2nc(Nc3ccccc3)nc(-n3nc(C)cc3C)n2)c1O	68.1*	0.3	-9.0	0.2	78.8*	.
Cc1ccc(OCCCC(=O)NCc2ccco2)cc1	11.1	0.9	1.0	0.8	24.1	.
C=CCn1c(COc2ccccc2)nnc1SCC(=O)C(C)(C)C	64.9*	0.4	8.0	0.6	44.2	11.3
Cc1ccc(NC(=O)C2(c3ccccc3)CC2(Cl)Cl)cc1C (stereo not given)	74.1*	0.3	-1.0	0.7	30.2	.
CC(C)C(=O)c1cn(CC(=O)N2CCCc3ccccc32)c2ccccc12	42.4	0.6	-1.0	0.3	74.1*	.
CCCCCCC(=O)c1c(C)[nH]c(C(=O)OCC)c1C	24.8	0.8	-3.0	0.3	71.2*	27.3
COC(=O)CNc1c(-c2ccccc2)nc2ccc(Br)cn12	69.4*	0.3	7.0	0.2	76.8*	.
Nc1nnnn1/N=C/c1cccc(O)c1	4.8	1	16.0	1.1	-9.2	.
Cc1ccc(CNC(=O)C2CNc3cc(C)ccc3O2)cc1 (stereo not given)	31.5	0.7	1.0	0.8	17.8	-6.8
COc1cccc(C2=NOC(C(=O)N3CCc4ccccc4C3)C2)c1 (stereo not given)	.	.	8.0	.	.	36.5
COc1ccc2nc(C)c(C(=O)OCCN(C)C)cc2c1	-7.5	1.1	.	1	0.9	-10.3
NC(=O)Nc1ccc(F)cc1	-3.4	1	5.0	1	-3.3	.
Cc1cc(Nc2ccccc2)n(-c2ccc(Br)cc2)n1	90.4*	0.1	-2.0	0	96.9*	.
O=C(NC1CCN(Cc2ccccc2)CC1)C1CCCN(c2nnc(-n3cccc3)s2)C1 (stereo not given)	11.8	0.9	0.0	0.5	49.1	-9.9
CC(=O)c1cccc(S(=O)(=O)N(CCCO)Cc2cc3ccc(C)cc3[nH]c2=O)c1	-0.4	1	4.0	0.3	70.9*	-9.8
CCN(CC)C(=O)N1CCC(NC(=O)c2ccccc2)CC1	-2.5	1	-17.0	1	1.7	-16.8
Cc1ccc(-c2noc(CCCC(=O)N3CCOCC3)n2)cc1	17.7	0.8	-6.0	0.9	5.1	-8.7
